The full list was thinned out, with hits kept by preference.
INS promoter act: TRM-6 insulin promoter activation; 130,000 tested, 0.81% active; AID 1296; TRM-6 cells (human fetal islet line), insulin promoter eGFP reporter, imaging; plate-scaled: unstimulated 0, stimulated control 100; activation, % at 2 µM;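 active means activation at 2 µM above a set limit, confirmed on inspection of the cell images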;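 further: share of cells whose green reporter signal exceeds an intensity cutoff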
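Test system: TRM-6 insulin promoter–eGFP reporter cells / Quantity: 1,000 cells per well / Reagent: tamoxifen inducer, 0.75 µM, in seeding medium / Compound dosing: 2 µM final, single concentration / Schedule: overnight tamoxifen, then two-day compound incubation at 37 °C / Measured by: automated fluorescence imaging of paraformaldehyde-fixed, Hoechst-counterstained cells, green channel / Read-out: percent activation from GFP-positive cell fraction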
* = called active by the depositor.

SMILES | INS promoter act
Cc1cc(NC(=O)c2cnn3c(C(F)F)cc(-c4ccccc4)nc23)no1 | 9
CCCn1c(CN2CCCCC2CC)nc2c1c(=O)n(C)c(=O)n2C (centres undefined) | 600*
O=C(c1ccc2c(=O)n(C3CCCC3)c(=S)[nH]c2c1)N1CCCCCC1 | 7
O=C1S/C(=C/c2ccc(N3CCOCC3)o2)C(=O)N1Cc1c(F)cccc1Cl | 178*
Fc1cccc(-c2cc3nc4c(c(N5CCC6(CC5)OCCO6)n3n2)CCCC4)c1 | -4
Cc1cccc(OCCCCc2c(C)n[nH]c2C)c1C | 0
Cc1cccc2cc(C#N)c(SCC(=O)NCc3cccs3)nc12 | 5
Cc1csc(NC(=O)c2cccc(S(=O)(=O)N3CCCCC3)c2)n1 | 0
Cc1ccccc1NC(=O)C1CCN(S(=O)(=O)c2cccs2)CC1 | -7
Cc1cccc(NC(=O)c2c(O)c3cccc4c3n(c2=O)CC4)c1 | 8
CCOc1nc(-c2ccc(Cl)cc2)nc2ccccc12 | 0
C/C(=N\NC(=O)c1ccccc1-n1cccc1)C1CC1 | -4
Cc1oc(-c2ccccc2F)nc1CN1CCC(C(=O)NC2CCCc3ccccc32)CC1 (centres undefined) | -86
CC1CCC(C(C)C)C(OC(=O)CSc2nnc(N)s2)C1 (centres undefined) | 6
O=C(NCCc1ccccc1)c1cc(=O)c2ccccc2o1 | -6
CCOC(=O)N1CCN(C(=O)CSc2ncccn2)CC1 | 186*
CN(CC(=O)Nc1ccccc1Cl)C(=O)CSc1ncc(C(F)(F)F)cc1Cl | 6
O=C(NCCCN1CCOCC1)C1Cc2c(ccc3ccccc23)O1 (centres undefined) | -4
COc1ccccc1NS(=O)(=O)c1cc([N+](=O)[O-])ccc1N/N=C/c1c(C)[nH]c2ccccc12 | 260*
Nc1ccc2c(c1)C(=O)C(=O)c1ccccc1-2 | 239*
CNC(=O)CSc1nnnn1-c1cc(C)ccc1C | 0
N=c1n(Cc2ccccc2)c2ccccc2n1CC(O)c1ccco1 (centres undefined) | 0
COC(=O)c1cn(NC(=O)c2ccc(OC)c(OC)c2)c(=O)c2ccccc12 | 7
COc1ccc(OC)c(NC(=O)CSc2nnc(CNC(=O)COc3ccc(Cl)cc3)o2)c1 | 129*
COCCn1c(C)cc(C(=O)CN2CCCCC2)c1C | 7
SMILES | INS promoter act
CS(=O)(=O)N(CC(=O)NC1CCCC1)Cc1ccc(Cl)cc1 | -3
Nc1nc(N)nc(COc2ccccc2)n1 | -8
O=C(CCn1nnc2ccccc21)N/N=C\Cc1ccccc1 | 7
Cc1cc(C)nc(SCc2nnc(SCC(N)=O)o2)n1 | -6
COC(=O)c1cn(C(=O)OC)c2ccccc12 | 226
Cc1nc(N)sc1N=Nc1ccc(Br)cc1 | 0
COc1cccc(-n2c(Cc3cc(=O)[nH]c(=O)[nH]3)nnc2SCc2cccc(C(F)(F)F)c2)c1 | 7
COc1ccccc1OCCSc1nnc(C)n1-c1ccccc1 | 83*
C=CCn1c(SC(C)C(=O)NC2(C#N)CCCCC2)nnc1-c1ccc(OC)cc1 (centres undefined) | -8
Nc1ccc(Sc2nc3ccccc3[nH]2)cc1 | -10
CCOC(=O)c1cnc(SCc2cccc3ccccc23)nc1N | 0
Oc1ccc(N2CCN(C(c3ccccn3)c3nnnn3C3CCCC3)CC2)cc1 (centres undefined) | -86
c1ccc(Cn2nnnc2C(c2cccnc2)N2CCN(C3CCCCC3)CC2)cc1 (centres undefined) | -4
COc1ccccc1NCCC(=O)OCC(=O)NC1CCCC(C)C1C (centres undefined) | -8
COc1cc(C(C(=O)NCc2ccccc2)N(Cc2ccco2)C(=O)c2cnccn2)cc(OC)c1OC (centres undefined) | -4
CCc1ccc(-c2nc(CN3CCCC(C(=O)NCCc4ccc(OC)c(OC)c4)C3)c(C)o2)cc1 (centres undefined) | 121*
O=S(=O)(c1cnc(Cl)c(Br)c1)N1CCCCCC1 | 4
Cc1nn(C)c(C)c1/C=N/N=C1\CCC2C3CCc4cc(O)ccc4C3CCC12C (centres undefined) | 91*
C=CCN1C(=O)c2cccc3c(N4CCCCC4)ccc(c23)C1=O | 669*
COc1ccc(-c2nnc(SCCC(=O)O)n2-c2ccccc2)cc1 | 486*
N=c1c2c(-c3ccccc3)c(-c3ccccc3)n(Cc3ccco3)c2ncn1CCO | 327
C=CC[C@H]1CC(Cc2ccccc2)=C[C@H](CC=C)N1 | 151
COc1ccc(N(C(=O)c2ccco2)S(=O)(=O)c2cccs2)cc1 | 165
COc1cc(C(=O)N2CCC(c3nc(-c4cccnc4)no3)CC2)cc(OC)c1OC | 3
Cc1ccccc1NC1(C#N)C(=O)Nc2ccccc21 (centres undefined) | -9
SMILES | INS promoter act
Cc1ccc(NC2Sc3ccccc3NC2=O)cc1 (centres undefined) | -9
COc1ccccc1C(C)NC(=O)CCOc1cccc(C)c1 (centres undefined) | -8
CCc1cc2cc(C)cc(C)c2nc1SCC(=O)Nc1cc(C)on1 | 118
CCOC(=O)/C=c1\s/c(=C\c2c(OCC)ccc3ccccc23)c(=O)n1CC(=O)NCC1CCCO1 (centres undefined) | 185
C=CCN1C(=O)NC2(O)C(=O)c3ccccc3C12O (centres undefined) | -8
COc1ccc(CC(=O)Nc2ccc(-c3cn4ccc(C)cc4n3)cc2)cc1 | 7
O=C(c1ccccc1)N1CCc2ccccc21 | 0
CSc1ccc(S(=O)(=O)Nc2c(C)cccc2C)cc1 | -91
OCCNc1nc(SCc2ccccc2)nc2sc3c(c12)CCC3 | -9
c1ccc(-c2nc3nc4ccccc4nc3n2Cc2ccco2)cc1 | 200*
O=C(NCc1cccnc1)C(=O)NCC1OCCN1S(=O)(=O)c1ccccc1 (centres undefined) | 7
Cc1ccc(C)c(NC(=O)c2ccc[n+](Cc3ccc([N+](=O)[O-])cc3)c2)c1 | 233*
Clc1ccc2oc(-c3ccccc3)cc(=NCCCN3CCOCC3)c2c1 | 321*
O=C(CSc1nnc(-c2ccco2)n1Cc1ccccc1)c1ccc(F)cc1 | 4
N#C/C(=C\c1cc([N+](=O)[O-])c(N2CCOCC2)cc1N1CCOCC1)c1nc2ccccc2[nH]1 | -9
COc1ccc(C2CC(=O)N(CCCN(C)CCc3ccc(OC)c(OC)c3)C2)cc1 (centres undefined) | -7
COc1ccc([N+](=O)[O-])cc1NC(=O)COC(=O)C=C(C)C | 0
O=C(Nc1ccccc1C(=O)N1CCCC1)C1COc2ccccc2O1 (centres undefined) | -8
CCN(C(=O)CCc1nc(-c2ccccc2F)no1)c1cc(OC)ccc1OC | -8
COc1ccc(-c2sc(NC(C)=O)nc2-c2ccccc2)cc1 | -8
CC(=O)c1cccc(N(CC(=O)Nc2ccc(F)cc2)S(C)(=O)=O)c1 | 3
COCCNC(=O)CSCc1nc(-c2ccc(SC)cc2)oc1C | 107
CCOCCCN1CN(S(=O)(=O)c2ccc(Cl)cc2)c2nc3ccccc3nc21 | -8
COc1ccc(C(=O)C2CN(c3ccccc3)CC2c2ccc(Cl)cc2)cc1 (centres undefined) | -7
CN1/C(=C\C=C2/C(=O)Oc3ccccc3C2=O)C(C)(C)c2ccccc21 | 223*
CCCCN(CCCC)S(=O)(=O)c1ccc(NC(=O)CN2CCOCC2)cc1 | 6
O=C(CSc1ncccn1)NN=C1CCCCCC1 | -67
